Screening data as filed in PubChem BioAssay.
Only some compounds are listed: those with a hit (about 1.6% of all), similar ones and a draw of the others.
ATG4B inhibitor = inhibitors of human ATG4B cysteine protease; Q9Y4P1; ATG4B cleavage of LC3-PLA2, NBD-HPC fluorescence, 1 h; inhibition, % at 8.33 µM; actives 0.51% (n = 340,000); AID 504462; in the data active = inhibition above about 40%
HKDC1 inh = HKDC1 (human) hexokinase inhibition; recombinant HKDC1, G6PDH/diaphorase resazurin coupled fluorescence; actives 0.16% (n = 340,000); Q2TB90; inhibition, % at 20 µM;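 active = inhibition above about 35% when tested at 20 µM, limit read from the data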;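 also: plate controls were DMSO wells with enzyme for no effect and DMSO wells lacking enzyme for full effect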
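Assay system: in-house recombinant HK5 (HKDC1) enzyme. Input: HKDC1 at 5 µg/mL. Medium: Tris pH 8.0 buffer with MgCl2, Tween-20, BSA, BME. Dosing: single 20 µM dose. Schedule: 90 min reaction incubation at room temperature, dark. Signal: resazurin-to-resorufin fluorescence via G6PDH and diaphorase coupling, 525/613 nm. Controls: DMSO-enzyme wells negative, buffer-substituted wells positive.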
PfGluPho inh = PfG6PD (Plasmodium falciparum) enzyme inhibition | PfGluPho enzyme, NADPH resazurin-diaphorase fluorescence | inhibition, % at 20 µM | actives 0.78% (n = 350,000) | AID 504690;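 active = inhibition reaching at least a set limit at 20 µM in the primary screen, cut at about 59% in these data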;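 also: 0% = DMSO wells with substrate and 100% = DMSO wells lacking glucose-6-phosphate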
PKA-R1A act = PKA-R1A complex activation. PKA-R1A dissociation, Cy5-IP20 fluorescence polarization; scaled: DMSO 0%, 113 µM cGMP 100%. activation, % at 11.4 µM. actives 0.083% (n = 340,000). AID 504707;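 active = percent activation above the mean of all tested compounds plus 3 SD, cut at about 19% in these data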;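 also: higher means more PKAc released from R1A so a rise in polarization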
PKA-R2B activ = activators of human PKA-R2B complex; P22694+P31323; actives 0.079% (n = 340,000); PKA-R2B holoenzyme dissociation, Cy5-IP20 fluorescence polarization; R2B truncated from residue 108, S112A mutant; 0% DMSO only, 100% 113 µM cGMP; activation, % at 11.4 µM;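 active = activation above a cutoff set at the mean over all compounds plus 3 SD, cut at about 18% in these data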;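 also: higher means more holoenzyme dissociation and a rise in polarization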
Target sequence (P31323 whole entry, looked up, other chains not shown, the tested form may be a part): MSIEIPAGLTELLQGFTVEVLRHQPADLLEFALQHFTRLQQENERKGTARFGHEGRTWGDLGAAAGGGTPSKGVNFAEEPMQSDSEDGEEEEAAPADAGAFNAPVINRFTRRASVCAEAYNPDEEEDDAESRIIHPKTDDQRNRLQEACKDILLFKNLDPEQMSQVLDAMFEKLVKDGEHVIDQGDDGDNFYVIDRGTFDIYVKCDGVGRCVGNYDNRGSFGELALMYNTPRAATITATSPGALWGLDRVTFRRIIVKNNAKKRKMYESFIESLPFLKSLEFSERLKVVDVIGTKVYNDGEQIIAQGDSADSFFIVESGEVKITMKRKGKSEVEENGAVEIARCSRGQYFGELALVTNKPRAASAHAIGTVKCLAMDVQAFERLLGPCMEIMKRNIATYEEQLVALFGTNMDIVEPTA
T cell modulator = T cell immune modulators affecting CD8 T cell-vesicle binding; actives 0.068% (n = 330,000); response (vesicle binding), % at 7 µM; 2C CD8+ T cell-vesicle binding, flow cytometry; hits give low values; AID 2052;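 active = response, share of CD8 T cells binding vesicles, and their 90th percentile fluorescence all below set limits, cut at about 80% in these data, passing the limit was not always enough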;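 also: values below 100% mean blocked vesicle binding to the CD8+ T cells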
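Read-out – percent CD8+ FL2 mean versus row control · System – murine 2C transgenic CD8+ T lymphocytes · Times – 1.5 h cell–vesicle binding at 37 °C, then 20 min icy labelling · Control set – naked vesicles low, QL9 vesicles with vehicle high · Detection – cytometric PE anti-B7-1 and Alexa647 anti-CD8 signals after 1% paraformaldehyde fixation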
R2B FP artifact = FP assay interference, PKA-R2B counter-screen; shares compounds with PKA-R2B activ; FP artifact counterscreen, fluorescence polarization; activation, % at 11.4 µM; actives 6% (n = 270); AID 504796; in the data active = activation above about 20%;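 also: Cy5 labelled IP20 peptide probe with compound but no PKA protein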
PKA-R2B act conf = confirmation of human PKA-R2B complex activators; shares compounds with PKA-R2B activ; fluorescence polarization, activation; activation, % at 11.4 µM; actives 9% (n = 270); in the data active = activation above about 19%
Target sequence (P31323 whole entry, looked up): as the sequence (P31323 whole entry, looked up, other chains not shown, the tested form may be a part) above
* = called active by the depositor; · = no result given.

SMILES | ATG4B inhibitor | HKDC1 inh | PfGluPho inh | PKA-R1A act | PKA-R2B activ | T cell modulator | R2B FP artifact | PKA-R2B act conf
CCc1nc2ccccc2c(C(=O)OCC(=O)NCCCN2CCCC2=O)c1C | -11 | -3 | -5 | 7 | 19* | 226 | 0 | -3
S=C(Nc1ccc(Cl)cc1)N(CCCN1CCOCC1)Cc1cccs1 | -7 | -3 | 17 | -1 | 22* | 416 | 2 | 5
CC(=O)c1ccc(OCC(=O)Nc2nnc(C3CC3)s2)cc1 | · | · | 5 | 0 | 20* | · | 5 | 2
COc1cc(OC)cc(-c2c(-c3cccs3)c3cc(Br)ccc3n2C)c1 | -8 | 3 | -14 | 4 | 20* | 240 | 5 | 1
c1ccc(N2CCN(c3nc(-c4cccs4)nc4ccccc34)CC2)cc1 | -10 | -8 | 9 | -3 | 2 | 188 | · | ·
COc1ccc(NC(=O)CC2C(=O)Nc3ccccc3N2CC(=O)N2CCCC2)cc1 (stereo not drawn) | -20 | 3 | 9 | -6 | -5 | 732 | · | ·
CN(C)S(=O)(=O)c1cccc(-c2cn3ccccc3n2)c1 | 6 | -2 | -7 | 4 | 19* | 295 | 5 | 4
Cc1ccc(N2C(=O)C3ON(c4ccccc4)C(c4ccncc4)C3C2=O)cc1 (stereo not drawn) | -4 | -6 | -10 | 3 | 20* | 432 | 2 | 3
Nc1ncc2[nH]c(N)nc2n1 | 2 | -4 | 6 | -7 | 2 | · | · | ·
CCc1ccc(NC(=O)C(C)Sc2nnc(CN3CCCC3)o2)cc1 (stereo not drawn) | -48 | -4 | 12 | -2 | -5 | 394 | · | ·
CC(=O)NS(=O)(=O)c1ccc(N=NN2CCOCC2)cc1 | 3 | 11 | -8 | 3 | 23* | 459 | 1 | 9
CCOc1ccc(Oc2ccc(-c3nnc(-c4ccccc4)o3)cc2[N+](=O)[O-])cc1 | -7 | 0 | -2 | 13 | 21* | 267 | -1 | -1
COc1cn(-c2ccccc2)nc1C(=O)OCC(=O)Nc1ccc(C)c(C)c1 | -18 | -2 | 2 | 8 | 5 | 522 | · | ·
Nc1ccc(C(=O)N/N=C\c2ccc(OC(=O)c3ccccc3Cl)cc2)cc1 | 0 | -7 | 0 | 2 | 8 | 92 | · | ·
Cc1cc(N2CCCC2=O)ccc1S(=O)(=O)N1CCOCC1 | 0 | -8 | 3 | 12 | 23* | 163 | 1 | 5
COc1cc(/C=C2\SC(N)=NC2=O)cc(OC)c1 | -5 | 1 | 6 | 2 | -2 | 219 | · | ·
C#CCNC(=O)C1=C[C@@H](c2ccc3c(c2)OCO3)C[C@@H](OCc2ccc(CO)cc2)O1 | 5 | -1 | -9 | 0 | 21* | · | 0 | -2
O=C(NC1CCC1)C1CCC(=O)N(Cc2ccc(Cl)cc2)C1 (stereo not drawn) | · | · | -13 | 10 | 4 | · | · | ·
O=C(COC(=O)CCNS(=O)(=O)c1ccccc1)NC1CC1 | -5 | 1 | -11 | -2 | 19* | 343 | 4 | 0
OCC[C@@H]1C[C@@H](O)[C@H](O)[C@@]2(Cc3ccccc3CCO2)O1 | 2 | -5 | -3 | -11 | 21* | 326 | 1 | 0
COc1ccc(NC(=O)CCNC(=O)Cn2cnc3ccccc3c2=O)cc1OC | -8 | -6 | 12 | -2 | 21* | 171 | 2 | -3
O=[N+]([O-])c1ccccc1CNCCCCCO | 2 | -2 | 7 | 0 | -3 | 518 | · | ·
O=C(CN1C(=O)NC2(CCOc3ccccc32)C1=O)NCc1ccccc1 (stereo not drawn) | -1 | -5 | -12 | -1 | -5 | 687 | · | ·
O=C(O)CC(Cc1ccc(Cl)cc1)C(=O)Nc1ccc([N+](=O)[O-])cc1 (stereo not drawn) | -2 | -8 | 1 | 3 | 19* | 527 | -4 | -1
Cc1ccc(Sc2ccc(NC(=O)CCN3C(=O)NC4(CCCC4)C3=O)cc2)c(C)c1 | -6 | 1 | 11 | -7 | -5 | 186 | · | ·
SMILES | ATG4B inhibitor | HKDC1 inh | PfGluPho inh | PKA-R1A act | PKA-R2B activ | T cell modulator | R2B FP artifact | PKA-R2B act conf
CCN(CC)S(=O)(=O)c1ccc2c(c1)nc(CCC(=O)Nc1ccccc1Cc1ccccc1)n2CC | 34 | 18 | 2 | -6 | -10 | 340 | · | ·
CCOc1cc(/C=N/n2c(C)nc3ccccc3c2=O)ccc1O | -4 | -3 | 4 | -10 | 20* | 380 | 2 | 3
O=C(/C=C/c1ccccc1)Nn1c(-c2cccs2)nc2ccccc2c1=O | 8 | 21 | -33 | 0 | 1 | 226 | · | ·
N#CC(C#N)=C1C=CC=CN1/C(=C\c1ccco1)C(=O)c1ccccc1 | 3 | 22 | 33 | 7 | -10 | 172 | · | ·
Cc1cccc(Nc2ncnc(N)n2)c1 | -7 | 4 | 3 | -1 | 21* | 293 | 6 | 5
CCOc1c(CNCCNC(=O)c2nonc2N)cccc1OC | -1 | -2 | 4 | 4 | 19* | 515 | 2 | 6
COc1ccccc1N(CC(=O)Nc1cc(S(=O)(=O)N(C)C)ccc1C)S(=O)(=O)c1cccs1 | -8 | -4 | 37 | -4 | -10 | 766 | · | ·
Cn1c(CCCOc2ccc(Cl)cc2Cl)nnc1SCC(=O)Nc1nccs1 | -1 | -5 | -4 | -1 | 20* | 532 | 0 | 2
COc1ccc(CC(=O)Nc2ccc(N3CCCC3)c(C)c2)cc1 | -8 | 5 | 25 | 3 | 2 | 162 | · | ·
CCOC(=O)N1CCC(Nc2c(NCCCN(C)Cc3ccccc3)c(=O)c2=O)CC1 | 12 | 5 | -19 | 10 | 20* | 308 | 0 | 2
CC1=CC2=NC(=O)CC(C)(C(=O)N(CC(=O)NC(C)(C)C)C3CCCC3)N2C=C1 (stereo not drawn) | -6 | -10 | -10 | -4 | 22* | 456 | -1 | -1
COc1cccc(Nc2nc3cc(C)ccc3cc2C)c1 | · | · | 22 | 0 | -7 | · | · | ·
COc1ccccc1NC(=O)c1cc2cc(Br)ccc2cc1O | 2 | 8 | 19 | -3 | 1 | 201 | · | ·
COc1ccc(OC)c(C(=O)NC(CC(N)=O)c2ccc(N3CCN(c4ccccn4)CC3)c([N+](=O)[O-])c2)c1 (stereo not drawn) | -3 | 3 | -6 | -4 | 21* | 343 | -3 | 2
COc1ccc(S(=O)(=O)Nc2ccc(NC(C)=O)cc2)cc1Br | -5 | -10 | 3 | 2 | 22* | 239 | 2 | 3
COc1ccc(CCC2(C)OCC(CCCCO)O2)cc1 (stereo not drawn) | -3 | -5 | -9 | -2 | 4 | · | · | ·
